Measurements: publication PMC2682635 (Psychopharmacology, 2009)
Several values for one entry are separate records, joined by “and”; a condition that tells them apart may be missing. Equal values may be shown once. Entries after “also recorded” stand apart in the source; their conditions may differ. Read-outs that look alike come from different tables or passages of the source.

Key:
baboons [1] = assay: Food-maintained operant behavior procedure; type: in vivo, Papio anubis
Method in brief: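 Test compound or vehicle was diluted in water to 150 ml total and infused intragastrically. Sessions started at 9:00 am right after dosing. Food pellets were available 20 h/day on a fixed-ratio schedule via a Lindsley operandum. Pellets earned were counted in ten 2-h bins up to 20 h. Analysis was repeated-measures two-way ANOVA (dose × time), p<0.05.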

baboons [2] = assay: Fine-motor task; type: in vivo, Papio anubis; conditions: across 30, 60 and 120 min, p<0.001
baboons [3] = assay: 30-min continuous behavioral observation session; type: in vivo, Papio anubis
baboons [4] = assay: Paper and pencil behavioral checklists; type: in vivo, Papio anubis
rhesus monkeys = conditions: food-maintained operant procedure; ref McMahon et al. 2003; cited from earlier work
baboons [5] = conditions: 4 h after administration; reanalyzed data; ref Goodwin et al. 2005; cited from earlier work
baboons [6] = conditions: ref Goodwin et al. 2005, cited from earlier work
humans = conditions: ref Carter et al. 2006; cited from earlier work
[7] = cited from earlier work; for Mean maximum concentration of GHB in plasma: human, 50 mg/kg GHB
[8] = Pharmacokinetics: GHB in plasma after intragastric GHB, GBL or 1,4-BD; conditions: for Mean maximum concentration of GHB in plasma: baboon, ±SD
[9] = 100 mg/kg, 60 to 90 min after drug
[10] = 180 mg/kg, 60 to 90 min after drug

Structure (SMILES): O=C1CCCO1 [GBL, Gamma-butyrolactone]
- Food-maintained behavior compared to vehicle (baboons [1]; 100 mg/kg, 2 h after administration, p<0.001): decreased
- Food-maintained behavior compared to vehicle (baboons [1]; 180 mg/kg, 2 h after administration, p<0.001): decreased
- Food-maintained behavior compared to vehicle (baboons [1]; 180 mg/kg, 4 h after administration): decreased
- Food-maintained behavior (baboons [1]; 240 mg/kg, one subject (HA), data not shown): suppressed over the entire 20 h
- Increase of food-maintained behavior (baboons [1]; all doses tested): none of the doses increased
- Time food-maintained behavior was suppressed after administration (baboons [1]; high doses): 4 h
- Duration to complete the fine-motor task compared to vehicle (baboons [2]; 100 mg/kg): increased
- Duration to complete the fine-motor task compared to vehicle (baboons [2]; 180 mg/kg): increased
- Duration of lip droop compared to vehicle (baboons [3]; [9]): significantly increased
- Frequency of ataxia compared to vehicle (baboons [3]; [9]): significantly increased
- Frequency of scratch/groom compared to vehicle (baboons [3]; [9]): significantly increased
- Frequency of tremor/jerks compared to vehicle (baboons [3]; [9]): significantly increased
- Duration of lip droop compared to vehicle (baboons [3]; [10]): significantly higher
- Duration of lying down compared to vehicle (baboons [3]; [10]): increased
- Frequency of ataxia compared to vehicle (baboons [3]; [10]): significantly higher
- Frequency of scratch/groom compared to vehicle (baboons [3]; [10]): decreased
- Frequency of tremor/jerks compared to vehicle (baboons [3]; [10]): significantly higher
- Frequency of vomit/retch compared to vehicle (baboons [3]; [10]): increased
- Observed effects of the high dose (baboons [3]; 240 mg/kg, once in one subject (HA), data not shown): resulted in convulsions; also recorded: vomit/retch, ataxia, tremor/jerks, sedation/anesthesia, and seizures; also recorded: both seizures and catalepsy
- Time to maximal effect, ataxia (baboons [4]; 100 mg/kg): 30 min
- Time to maximal effect, tremor/jerks (baboons [4]; 100 mg/kg): 30 min
- Duration of effects in ≥50% of subjects, ataxia (baboons [4]; 100 mg/kg IG): 1.0 h
- Duration of effects in ≥50% of subjects, lip droop (baboons [4]; 100 mg/kg IG): 2.0 h
- Duration of effects in ≥50% of subjects, vomit (baboons [4]; 100 mg/kg IG): 1.0 h
- Number of subjects at maximal effect, ataxia (baboons [4]; 100 mg/kg IG): 3/4
- Number of subjects at maximal effect, lip droop (baboons [4]; 100 mg/kg IG): 3/4
- Number of subjects at maximal effect, tremor/jerk (baboons [4]; 100 mg/kg IG): 1/4
- Number of subjects at maximal effect, vomit (baboons [4]; 100 mg/kg IG): 2/4
- Recovery of baseline (100% of subjects), ataxia (baboons [4]; 100 mg/kg IG): 2.5 h
- Recovery of baseline (100% of subjects), lip droop (baboons [4]; 100 mg/kg IG): 3.5 h
- Recovery of baseline (100% of subjects), vomit (baboons [4]; 100 mg/kg IG): 2.0 h
- Time to maximal effects, ataxia (baboons [4]; 100 mg/kg IG): 0.5 h
- Time to maximal effects, lip droop (baboons [4]; 100 mg/kg IG): 1.0 h
- Time to maximal effects, tremor/jerk (baboons [4]; 100 mg/kg IG): 0.5 h
- Time to maximal effects, vomit (baboons [4]; 100 mg/kg IG): 1 h and 1.0 h
- Time to maximal effect, ataxia (baboons [4]; 180 mg/kg): 30 min
- Time to maximal effect, tremor/jerks (baboons [4]; 180 mg/kg): 30 min
- Duration of effects in ≥50% of subjects, ataxia (baboons [4]; 180 mg/kg IG): 4 h and 4.0 h
- Duration of effects in ≥50% of subjects, lip droop (baboons [4]; 180 mg/kg IG): 2.5 h
- Duration of effects in ≥50% of subjects, tremor/jerk (baboons [4]; 180 mg/kg IG): 5 h and 5.0 h
- Duration of effects in ≥50% of subjects, vomit (baboons [4]; 180 mg/kg IG): 1.0 h
- Number of subjects at maximal effect, ataxia (baboons [4]; 180 mg/kg IG): 4/4
- Number of subjects at maximal effect, lip droop (baboons [4]; 180 mg/kg IG): 4/4
- Number of subjects at maximal effect, tremor/jerk (baboons [4]; 180 mg/kg IG): 4/4
- Number of subjects at maximal effect, vomit (baboons [4]; 180 mg/kg IG): 4/4
- Recovery of baseline (100% of subjects), ataxia (baboons [4]; 180 mg/kg IG): 6.0 h
- Recovery of baseline (100% of subjects), lip droop (baboons [4]; 180 mg/kg IG): 6.0 h
- Recovery of baseline (100% of subjects), tremor/jerk (baboons [4]; 180 mg/kg IG): 6.0 h
- Recovery of baseline (100% of subjects), vomit (baboons [4]; 180 mg/kg IG): 2.0 h
- Time to maximal effects, ataxia (baboons [4]; 180 mg/kg IG): 0.5 h
- Time to maximal effects, lip droop (baboons [4]; 180 mg/kg IG): 0.5 h
- Time to maximal effects, tremor/jerk (baboons [4]; 180 mg/kg IG): 0.5 h
- Time to maximal effects, vomit (baboons [4]; 180 mg/kg IG): 1 h and 1.0 h
- Return to baseline for all observed behavioral effects, time postadministration (baboons [4]; baboon (Papio anubis), in vivo, oral): ≤ 6 h
- Time after administration at which response rate was decreased (rhesus monkeys): 90 min

Structure (SMILES): O=C(O)CCCO [GHB, Gamma-hydroxybutyrate]
- Food-maintained behavior compared to vehicle (baboons [5]): not significantly altered
- Duration to complete the fine-motor task (baboons [6]; 180−420 mg/kg, 120 min postadministration): increased
- Duration to complete the fine-motor task (baboons [6]; any dose tested, 60 min postadministration): did not alter
- Time of maximal drug effects postadministration (humans): 1−2 h
- Maximum concentration of GHB, range ([7]; human subjects, total doses of 3−4.5 g GHB (i.e., 42.8 mg/kg), ref Scharf et al. 1998): 30 to 103 µg/mL
- Mean maximum concentration of GHB in plasma ([7]; ref Abanades et al. 2007): 83.1 (+10.7 SD) μg/ml
- Mean maximum concentration of GHB in plasma ([7]; ref Palatini et al. 1993): 20 µg/mL
- Mean maximum concentration of GHB in plasma ([8]; 32 mg/kg GHB): 18.46 (±8.66 SD) μg/ml
- Mean maximum concentration of GHB in plasma ([8]; 100 mg/kg GHB): 72.2 (±15.73 SD) μg/ml
- AUC ([8]; monkey, plasma, po, 320 mg/kg): 4580 µM·h
- Cmax ([8]; monkey, plasma, po, 320 mg/kg): 598 to 1940 µM
- half-life ([8]; monkey, plasma, po, 320 mg/kg): 12.2 h
- Tmax ([8]; plasma, po, 320 mg/kg): 6 h
